# UBC9 SUMO inh = blocks human SUMOylation mediated by UBC9. inhibition, % at 35 µM. HTRF SUMOylation assay, SAE1/SAE2 + UBC9, in vitro. actives 0.36% (n = 290,000); in the data active = inhibition above about 50%, passing the limit was not always enough
# Target sequence (P63279 whole entry, looked up): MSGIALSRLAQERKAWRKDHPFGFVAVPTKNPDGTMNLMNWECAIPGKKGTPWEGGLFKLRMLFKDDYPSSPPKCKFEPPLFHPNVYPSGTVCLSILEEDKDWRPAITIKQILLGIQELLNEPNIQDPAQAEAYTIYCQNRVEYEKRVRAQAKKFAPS
# VIM-2 inh = inhibitors of Pseudomonas aeruginosa VIM-2 metallo-beta-lactamase; purified VIM-2, nitrocefin hydrolysis, epi-absorbance fluorescence; inhibition, % at 5.6 µM; actives 0.89% (n = 290,000); AID 1527;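 active = inhibition above the mean of all tested compounds plus 3 SD, cutoff set per screening run, cut at about 7.5% in these data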;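 also: red hydrolysis product quenches plate fluorescence so inhibitors raise well fluorescence; 0% = enzyme with DMSO and 100% = DMSO without enzyme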
# FID counter = displaces DNA intercalator in HCV helicase counter-screen; DNA fluorescent intercalator displacement, fluorescence; inhibition, % at 7.9 µM; actives 0.17% (n = 290,000); in the data active = inhibition above about 37%;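 also: 0% = vehicle and 100% = reference compound; higher means more ethidium bromide displaced from hairpin DNA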
# IMP-1 inh-1 = inhibitors of Pseudomonas aeruginosa IMP-1 metallo-beta-lactamase. actives 0.45% (n = 290,000). purified IMP-1, nitrocefin hydrolysis, epi-absorbance fluorescence. inhibition, % at 5.6 µM. AID 1556;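 active = inhibition above the mean plus 3 SD of all compounds in the same screening run, cut at about 4.5% in these data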;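 also: 0% = IMP-1 with DMSO and 100% = DMSO wells lacking enzyme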
#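 System: purified IMP-1 / Input: IMP-1 dispensed at 0.2 nM / Medium: 50 mM HEPES pH 7.1, 50 µM ZnSO4, 0.05% Brij 35 / Timing: 15 min enzyme–compound preincubation, then 25 min nitrocefin reaction, 25 °C / Technique: plate fluorescence quenching by hydrolysis product, ex 480/em 530 nm / Repeats: singlicate testing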
# NS3 helicase inh = HCV NS3 helicase inhibition; NS3 helicase DNA unwinding, Cy5 molecular beacon fluorescence; inhibition, % at 10.9 µM; actives 0.56% (n = 290,000); AID 1800;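 active = inhibition above the mean of all tested compounds plus 3 SD, set per campaign, cut at about 35% in these data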;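 also: 0% = DMSO wells and 100% = thioflavine S control wells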
#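 System: HCV NS3 helicase fragment; control set: DMSO and thioflavine S; technique: Cy5 fluorescence at 0 and 60 min, beacon hairpin quenching; reagent: beacon DNA duplex substrate plus ATP; replicates: singlicate; schedule: 1 h reaction at 25 °C, ATP-initiated; medium: MOPS buffer pH 6.5 with MgCl2, DTT, Tween20, BSA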
# IMP-1 inh-2 = blocks IMP-1 metallo-beta-lactamase in VIM-2 selectivity screen; shares compounds with VIM-2 inh; purified IMP-1, nitrocefin hydrolysis, epi-absorbance fluorescence; inhibition, % at 5.6 µM; 1,300 tested, under 10 active; call rule not given here;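 also: 0% = enzyme with vehicle and 100% = vehicle without enzyme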
# VIM-2 FRET inh = counter-screen for VIM-2 inhibitors: epi-absorbance artifacts via FRET. shares compounds with VIM-2 inh. purified VIM-2, CCF2 FRET substrate hydrolysis. inhibition, % at 5.6 µM. actives 23% (n = 1,300);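 active = inhibition above the mean of all tested compounds plus 3 SD, cut at about 19% in these data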;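 also: 0% = VIM-2 plus DMSO and 100% = no enzyme wells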
# TEM-1 inh = TEM-1 inhibition, counter-screen for VIM-2 inhibitors; shares compounds with VIM-2 inh; Purified TEM-1, nitrocefin hydrolysis, epi-absorbance fluorescence; actives 3% (n = 1,300); inhibition, % at 5.6 µM;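 active = inhibition above that campaign's mean inhibition plus 3 SD, cut at about 0.46% in these data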;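 also: 0% = TEM-1 with DMSO and 100% = TEM-1 with 100 µM potassium clavulanate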
# Target sequence (P62593 whole entry, looked up): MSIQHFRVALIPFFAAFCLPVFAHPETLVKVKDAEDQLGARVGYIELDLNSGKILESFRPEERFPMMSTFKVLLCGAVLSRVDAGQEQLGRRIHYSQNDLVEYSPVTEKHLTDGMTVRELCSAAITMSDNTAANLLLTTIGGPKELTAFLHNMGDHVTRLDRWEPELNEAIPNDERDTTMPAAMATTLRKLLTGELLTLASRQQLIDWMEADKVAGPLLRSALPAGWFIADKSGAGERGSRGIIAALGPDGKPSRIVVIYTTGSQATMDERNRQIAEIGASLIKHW
# VIM-2 confirm 2 = confirmation of P. aeruginosa VIM-2 metallo-beta-lactamase inhibitors; shares compounds with VIM-2 inh; purified VIM-2, nitrocefin hydrolysis, epi-absorbance; inhibition, % at 5.6 µM; actives 96% (n = 1,300);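 active = inhibition of the VIM-2 beta-lactamase enzyme above about 11% from the earlier first-round screen, limit read from the data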;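 also: 0% = VIM-2 with DMSO and 100% = buffer wells without enzyme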
# Active calls of the source: *; / = no result shown. This is a sample that favours compounds with a hit; in the whole collection about 2.1% have one here.
SMILES,UBC9 SUMO inh,VIM-2 inh,FID counter,IMP-1 inh-1,NS3 helicase inh,IMP-1 inh-2,VIM-2 FRET inh,TEM-1 inh,VIM-2 confirm 2
O=C1OC(c2ccccc2)=N/C1=C\C=C\c1ccccc1[N+](=O)[O-],16,16*,-15,3,17,-2,30*,-2,9.9*
Cc1c(C)c2ccc(OCC(=O)N3CCC[C@@H]3C(=O)O)c(C)c2oc1=O,11,41*,-15,-4,-19,-3,64*,-11,48*
O=[N+]([O-])c1ccccc1/C=N/n1c(C(F)(F)F)n[nH]c1=S,8,14*,7,-3,6,-4,55*,-8,36*
COc1ccccc1CN(C)C(=O)c1sccc1-c1ccccc1,10,-2,-40,-4,0,/,/,/,/
Cc1cc(C(F)(F)F)n(-c2nc(C(=O)O)cs2)n1,-4,-6,1,-5,-1,/,/,/,/
CCN(CC)CCCNC(=O)CCn1nc(-c2ccccc2)ccc1=O,0,-3,-5,-2,3,/,/,/,/
CCCn1c(=N)c(S(=O)(=O)c2ccccc2)cc2c(=O)n3cccc(C)c3nc21,21,15*,-3,-1,-10,-4,-1,-7,23*
CCOC(=O)c1cnc(-n2nc(C)cc2C)nc1NCc1ccc2c(c1)OCO2,14,58*,-5,-5,2,-3,-33,1.6*,89*
Cc1cc(OC(C)C(=O)NCCCn2ccnc2)c2c(C)cc(=O)oc2c1 (stereo not given),18,28*,-7,-2,-2,-2,-4,-3,39*
O=C(O)C1Nc2c(cccc2C(F)(F)F)C2C=CCC12 (stereo not given),23,1,-11,-2,7,/,/,/,/
Cc1cccn2c(=O)c3cc(C(=O)NCC(C)C)sc3nc12,23,14*,-9,-3,6,-2,-3,-3,23*
Cc1nc(NCc2cccnc2)c2c3c(sc2n1)CCCC3,-1,15*,-11,-2,6,-4,-9,-5,31*
COc1ccc2c(c1)oc(=O)c1cc(OC)ccc12,33,-1,-1,-1,-7,/,/,/,/
O=C(O)c1cccc(NC(=S)N/N=C/c2ccccc2OCc2cccc(Br)c2)c1,19,74*,-21,-4,24,-3,65*,-9,40*
CC1CCN(CC(=O)n2c3c(c4ccccc42)CCCC3)CC1,29,18*,10,0,6,-3,9,-6,6
COCc1cc(CN2CCCC(C(=O)Nc3ccc(-c4ccco4)cc3)C2)ccc1OC (stereo not given),3,-1,-8,-3,-34,/,/,/,/
O=C(CN1CCN(Cc2ccccc2)CC1)N/N=C/c1ccc(Br)s1,6,2,16,0,-1,/,/,/,/
Cc1cc2ccccc2n2c(SCC(=O)N3CCOCC3)nnc12,6,8.0*,-7,-4,-7,/,/,/,/
COc1ccccc1C(=O)NCCCNC(=O)c1cccnc1,-6,-1,-8,-1,-4,/,/,/,/
Cn1c(C(=O)NCCCN2CCCC2=O)cc2c(=O)n(C)c3ccccc3c21,6,13*,-27,-3,11,-3,-3,-6,29*
O=C(CSc1nnc(NC(=O)c2ccccc2F)s1)NCc1ccco1,8,41*,-7,-1,4,-3,68*,-6,49*
O=C(CCC1N=C2c3ccccc3N=C(SCC(=O)NCc3ccco3)N2C1=O)NCc1ccco1 (stereo not given),20,-2,-23,-2,15,/,/,/,/
CCCCN(CC)CCCNC(=S)Nc1ccc2nc(N3CCN(C)CC3)cc(C)c2c1,8,0,32,-2,-1,/,/,/,/
CCN1CCN(CCCNC(=O)CCCn2nc(C)c3sc4ccccc4c3c2=O)CC1,-2,13*,22,-1,-8,-4,4,-6,16*
Cn1c(=O)n(C)c2cc(/C=N/n3cnnc3)ccc21,11,15*,-4,-3,8,-3,1,-6,45*
SMILES,UBC9 SUMO inh,VIM-2 inh,FID counter,IMP-1 inh-1,NS3 helicase inh,IMP-1 inh-2,VIM-2 FRET inh,TEM-1 inh,VIM-2 confirm 2
CCOc1ccccc1C(=O)Nc1ccc(S(=O)(=O)N2CCN(C)CC2)cc1,4,18*,5,-3,-17,-1,5,-6,31*
CCN1CCN(CCNC(=O)CCc2c(C)c3c(C)nn(-c4ccccc4)c3n(C)c2=O)CC1,-1,19*,21,-4,-18,-3,-1,-3,30*
O=C(CSc1ccccc1)Nc1ccccc1C(=O)O,-7,-1,0,-4,4,/,/,/,/
COc1ccc(C#Cc2ccc3c(c2)c(=O)c2ccccc2n3C)cc1,12,15*,2,4,-10,-2,3,-4,14*
C=CCn1c(=O)n2ncnc2c2c3c(sc21)CCCC3,6,15*,-11,-1,3,-3,5,-6,39*
Cc1nc2ncccn2c1-c1csc(Nc2ccc(O)cc2)n1,6,17*,-6,-2,-3,-4,16,-11,28*
CCCC(=O)Nc1nnc(SCC(=O)NCc2cccs2)s1,-5,20*,-9,-5,15,-2,44*,-3,33*
COCc1ccc(C(=O)N2CCCC(N(C)CCc3ccc(OC)c(OC)c3)C2)s1 (stereo not given),2,-3,-2,-1,14,/,/,/,/
COc1cc(OC)cc(C(=O)NNC(=O)C2CCCC2)c1,16,0,-1,-1,1,/,/,/,/
CCC(C)NCCOCCOc1ccc(Cl)c(C)c1C (stereo not given),-3,-3,17,0,-24,/,/,/,/
CC1CCCCN1CCNC(=O)c1cc2c(=O)n(C)c3ccccc3c2n1C (stereo not given),8,20*,12,-4,4,-2,4,-7,31*
O=C(Nc1ccccc1N1CCCC1)c1cccc(F)c1,4,-2,-1,-3,-6,/,/,/,/
O=C(COc1cc2oc(=O)c3c(c2cc1Cl)CCC3)NCCCn1ccnc1,-9,30*,9,-2,4,-2,-5,-6,44*
COc1ccc(CCNC(=O)CNS(=O)(=O)c2ccc(F)c(Cl)c2)cc1OC,13,2,-35,0,5,/,/,/,/
COc1cc(OC)cc(C(=O)NNS(=O)(=O)c2ccc(F)cc2)c1,12,-3,-7,-4,4,/,/,/,/
CCc1cc(=O)oc2c3c(cc(OCC(=O)NCc4ccncc4)c12)OC(C)(C)CC3,37,16*,-31,-2,-10,-2,-2,-1,27*
Cc1c(OCC(=O)NCc2ccccn2)ccc2c3c(c(=O)oc12)CCCC3,10,17*,-24,-1,-4,-2,-3,-18,26*
